Source: ChEMBL document CHEMBL1153639, “A facile synthesis and antimycobacterial evaluation of novel spiro-pyrido-pyrrolizines and pyrrolidines” (2009)
In brackets after ≈: the same amount, converted by molar mass.

Test system: Mycobacterium tuberculosis
Test: Antimycobacterial against multidrug resistant Mycobacterium tuberculosis by agar dilution method
Type: functional
Method in brief: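 Strain was an MDR-TB clinical isolate resistant to isoniazid and rifampicin, among other drugs. MIC read by agar dilution, run in triplicate.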

Structure (SMILES)	MIC [µM]
CN1CCC(=O)[C@]2(C1)[C@@H](c1ccc(Cl)cc1Cl)[C@@H]1CCCN1[C@@]21C(=O)Nc2ccccc21	1.66 (≈ 0.781 µg/mL)
CN1CCC(=O)[C@]2(C1)[C@@H](c1ccc(Cl)cc1Cl)CN(C)[C@@]21C(=O)Nc2ccccc21	0.88 (≈ 0.391 µg/mL)
CN1CCC(=O)[C@]2(C1)[C@@H](c1ccccc1Cl)[C@@H]1CCCN1[C@@]21C(=O)Nc2ccccc21	3.58 (≈ 1.56 µg/mL)
CC[C@@H](CO)NCCN[C@@H](CC)CO [ETHAMBUTOL]	61.2 (≈ 12.5 µg/mL)
NNC(=O)c1ccncc1 [ISONIAZID]	11.4 (≈ 1.56 µg/mL)
NC(=O)c1cnccn1 [PYRAZINAMIDE]	406 (≈ 50 µg/mL)
